Data set [1] in a line: (§1) Inhibition of full-length myosin ATPase activity in bovine cardiac myofibrils. The data set is classed as subcellular, Bos taurus, Heart. A digest of the protocol:
(§2)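 Bovine cardiac myofibril ATPase assay run at a calcium level giving 75% of maximal activity.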

Data set [2] in a line: Metabolic stability in rat liver microsomes assessed as intrinsic clearance measured upto 90mins by HPLC/MS/MS analysis. The settings on record: read-out: CLH. Format: ADME, Microsome. A general note: Liver microsomes are vesicles of endoplasmic reticulum, rich in cytochrome P450 enzymes.
The nature of data set [3]: Metabolic stability in human liver microsomes assessed as intrinsic clearance measured upto 90mins by HPLC/MS/MS analysis. Format: ADME, Microsome. Conditions: read-out: CLH.
The nature of data set [4]: Plasma protein binding in rat plasma assessed as unbound concentration at 5 uM incubated for 6 hrs by HPLC analysis. Format: ADME, cell-free.
Data set [5] is filed under the species Bos taurus. Described as §1. Format: subcellular. Conditions: Heart, Myofibril. A digest of the protocol:
as §2

Data set [6] is described as follows: Plasma protein binding in rat assessed as unbound fraction. Format: ADME, cell-free.
Data set [7] can be described thus: Clearance in Sprague-Dawley rat at 1 mg/kg. The data set is classed as ADME, organism-based. Conditions: in vivo. A digest of the protocol:
(§3)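 Rat PK with iv and po administration at 1 mg/kg. Clearance and half-life came from the iv arm, and bioavailability from the iv/po comparison.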

The nature of data set [8]: Half life in Sprague-Dawley rat at 1 mg/kg. Format: ADME, organism-based. Conditions: in vivo. A digest of the protocol: as §3
The nature of data set [9]: Bioavailability in Sprague-Dawley rat at 1 mg/kg, po or 1 mg/kg, iv. Format: ADME, organism-based. Conditions: in vivo. A digest of the protocol: as §3
Data set [10] is described as follows: Clearance in Sprague-Dawley rat at 1 mg/kg. Conditions: in vivo.

In general, IC50 refers to the point on the concentration scale where inhibition reaches its midpoint. What is called fraction unbound is the share of the substance not bound to proteins or other matrix. Consider `Cc1cc(C(=O)NC2CCc3cc(-c4noc(C)n4)ccc32)ccn1` (racemic), for which, in data set [1], the half-inhibitory concentration (IC50) is 7.1 µM. Also, the CLint scaled is below 21 mL/min/kg in data set [2] and below 11 mL/min/kg in [3]. Besides, the fraction unbound at 6 h, 5 µM in data set [4] amounted to 0.097.
`CCc1nc(-c2ccc3c(c2)CCN3C(=O)NCc2ccccc2)no1` gave a concentration for half-maximal inhibition (IC50) in data set [1] above 39 µM. Further, the IC15 in data set [5] is above 39 µM.
`Cn1cc(C(=O)N[C@@H]2CCc3cc(-c4ncon4)ccc32)cn1` registered an IC50 in data set [1] above 39 µM.
In data set [1], `Cn1cc(C(=O)N[C@@H]2CCc3cc(-c4noc(CCO)n4)ccc32)cn1` showed a 50% inhibitory concentration (IC50) above 39 µM.
Turning to `Cc1nc(-c2ccc3c(c2)CCC3NC(=O)c2nnn(C)n2)no1` (racemic), the concentration for half-maximal inhibition (IC50) in [1] was 5.1 µM. Also, the figures for the CLint scaled in data set [2] and in [3] were below 21 mL/min/kg and below 11 mL/min/kg, respectively. In [4], the fraction unbound at 6 h, 5 µM turned out to be 0.19.
In the same order, the values of `Cc1nc(-c2ccc3c(c2)CCC3NC(=O)c2ccccc2)no1` (racemic) are 1.9 µM, above 124 mL/min/kg, 24 mL/min/kg and 0.043.
Molecule `CCc1nc(-c2ccc3c(c2)CCN3CCc2ccccc2)no1` showed a concentration for half-maximal inhibition (IC50) in [1] above 39 µM. Also, in [5], the IC15 was determined as 3.4 µM.
In the case of `CCc1nc(-c2ccc3c(c2)CCN3C(=O)Nc2ccccc2)no1`, in data set [1], the IC50 is above 39 µM. This molecule yielded an IC15 in [5] above 39 µM.
In the case of `Cc1nc(-c2ccc3c(c2)CCC3NC(=O)c2oncc2C)no1` (racemic), in data set [1], the half-inhibitory concentration (IC50) stood at 2.5 µM. In addition, the CLint scaled is 46 mL/min/kg in data set [2] and below 11 mL/min/kg in data set [3]. The fraction unbound at 6 h, 5 µM in [4] is 0.064.
For orientation: clearance means a measure of how efficiently the substance is removed, as volume per time. A higher clearance goes with efficient removal. What is called half-life is how long it takes for the measured level to halve. Lower therefore signals fast loss. As a reminder, the bioavailability is dose-corrected exposure relative to a reference, in per cent. A higher bioavailability goes with good availability. `CCc1nc(-c2ccc3c(c2)CC[C@H]3NC(=O)c2ccnc(C)c2)no1` had a 50% inhibitory concentration (IC50) in data set [1] of 1.2 µM. Further, the CLint scaled was 23 mL/min/kg in data set [2] and below 11 mL/min/kg in [3]. Also, the unbound share (fraction unbound) at 6 h, 5 µM in [4] amounted to 0.084. Also, the unbound share (fraction unbound) in data set [6] came out at 0.021. Further, the clearance in data set [7] and in data set [10] was 13 mL/min/kg each time. The same molecule showed a half-life in data set [8] of 3.5 h. The molecule also registered a bioavailability in [9] of 32%.
In [1], `CCc1nc(-c2ccc3c(c2)CCC3NC(=O)c2ccccc2)no1` (racemic) gave an IC50 of 1 µM. Further, the CLint scaled in [2] was above 124 mL/min/kg; in [3] it was above 62 mL/min/kg. Besides, the unbound share (fraction unbound) at 6 h, 5 µM in data set [4] was 0.023.
For `CCc1nc(-c2ccc3c(c2)CCN3C(=O)CCc2ccccc2)no1`, in data set [1], the half-maximal inhibitory concentration (IC50) is above 39 µM. In data set [5], this molecule gave an IC15 above 39 µM.
Take `Cc1cc(C(=O)N[C@@H]2CCc3cc(-c4noc(C(C)C)n4)ccc32)ccn1`: the IC50 in data set [1] worked out at 2.7 µM. In addition, the results for the CLint scaled in data set [2] and in [3] were 23 mL/min/kg and below 11 mL/min/kg, respectively. For the same molecule, the fraction unbound at 6 h, 5 µM in data set [4] turned out to be 0.053. In addition, the clearance in data set [7] and in data set [10] was 14 mL/min/kg throughout. Moreover, the half-life in data set [8] is 4.6 h. For the same molecule, the bioavailability in data set [9] came out at 79%.
`CCc1nc(-c2ccc3c(c2)CC[C@H]3NC(=O)c2cc(C)ncn2)no1`: inhibition in [1] was half-maximal at 1.8 µM (IC50). In addition, the CLint scaled in data set [2] is 24 mL/min/kg; in data set [3], below 11 mL/min/kg. Moreover, in [4], the fraction unbound at 6 h, 5 µM was found to be 0.092. Moreover, the fraction unbound in data set [6] was 0.046. Moreover, the clearance in data set [7] and in [10] was 20 mL/min/kg in each case. The molecule also had a half-life in data set [8] of 5.9 h. Moreover, in [9], the bioavailability was determined as 26%.
As for `CC(C)c1nc(-c2ccc3c(c2)CC[C@H]3NC(=O)c2nnn(C)n2)no1`, in data set [1], the IC50 turned out to be 1.9 µM. Moreover, the CLint scaled in data set [2] is below 21 mL/min/kg; in [3] it was below 11 mL/min/kg. Also, the fraction unbound at 6 h, 5 µM in data set [4] stood at 0.17. The free fraction (fraction unbound) in data set [6] is 0.089. Also, the clearance in data set [7] and in [10] was 16 mL/min/kg in each case. Besides, the half-life in data set [8] is 4.6 h. In [9], this molecule returned a bioavailability of 52%.
In data set [1], `CCc1nc(-c2ccc3c(c2)CCN3C(=O)c2ccccc2)no1` showed an IC50 above 39 µM. This molecule also had an IC15 in data set [5] above 39 µM.
Molecule `CCc1nc(-c2ccc3c(c2)CC[C@H]3NC(=O)c2ccnnc2)no1` displayed a half-inhibitory concentration (IC50) in data set [1] of 1.2 µM. The CLint scaled in data set [3] is below 11 mL/min/kg. The free fraction (fraction unbound) at 6 h, 5 µM in data set [4] is 0.31. Also, the clearance in [7] and in data set [10] was 44 mL/min/kg throughout. In data set [8], this molecule showed a half-life of 6.6 h. Moreover, in data set [9], the bioavailability amounted to 16%.
Take `Cc1nc(-c2ccc3c(c2)CCC3NC(=O)c2cnc(C)n2C)no1` (racemic): the IC50 in [1] is 7.6 µM. Besides, the CLint scaled was below 21 mL/min/kg in [2] and below 11 mL/min/kg in data set [3]. The free fraction (fraction unbound) at 6 h, 5 µM in data set [4] was 0.089.
With `CCc1nc(-c2ccc3c(c2)CCN3C(=O)CSc2ccccc2)no1`, the IC50 in data set [1] is above 39 µM. This molecule also registered an IC15 in data set [5] above 39 µM.
`Cc1cc(C(=O)NC2CCc3cc(-c4noc(C)n4)ccc32)on1` (racemic) gave a half-maximal inhibitory concentration (IC50) in data set [1] of 8.1 µM. Also, the CLint scaled in data set [2] is 48 mL/min/kg; in data set [3], below 11 mL/min/kg. In addition, the fraction unbound at 6 h, 5 µM in data set [4] came out at 0.072.
Consider `CCc1nc(-c2ccc3c(c2)CC[C@H]3NC(=O)c2cnc(C)o2)no1`, for which the IC50 in data set [1] came out at 1.7 µM. Further, the CLint scaled in data set [2] is below 21 mL/min/kg; in data set [3], below 11 mL/min/kg. For the same molecule, in data set [4], the fraction unbound at 6 h, 5 µM was 0.18. The free fraction (fraction unbound) in data set [6] is 0.046. The clearance in data set [7] and in data set [10] was 21 mL/min/kg in each case. In addition, the half-life in data set [8] is 4.1 h. In [9], this molecule registered a bioavailability of 13%.
As to `CCc1nc(-c2ccc3c(c2)CC[C@H]3NC(=O)c2ocnc2C)no1`, the 50% inhibitory concentration (IC50) in [1] was found to be 0.8 µM. The CLint scaled in [3] is below 11 mL/min/kg. For the same molecule, the unbound share (fraction unbound) at 6 h, 5 µM in [4] is 0.1. For the same molecule, in data set [6], the fraction unbound worked out at 0.051. Moreover, the clearance in [7] and in data set [10] was 40 mL/min/kg throughout. The molecule also showed a half-life in data set [8] of 14.7 h. The molecule also showed a bioavailability in [9] of 0%.
As to `Cc1cc(C(=O)N[C@@H]2CCc3cc(-c4noc(C5CC5)n4)ccc32)ccn1`, the concentration for half-maximal inhibition (IC50) in [1] came to 1.9 µM. Besides, the CLint scaled was below 21 mL/min/kg in data set [2] and below 11 mL/min/kg in data set [3]. In addition, in [4], the fraction unbound at 6 h, 5 µM turned out to be 0.049. Further, the clearance in [7] and in data set [10] was 3 mL/min/kg throughout. The molecule further had a half-life in [8] of 13.8 h. For the same molecule, the bioavailability in data set [9] was found to be 70%.
For `CC(C)c1nc(-c2ccc3c(c2)CC[C@H]3NC(=O)c2cnn(C)c2)no1`, the IC50 in [1] came to 4.1 µM. That is a single-digit micromolar value.
Same read-out and setting: the same measure for `COCCc1nc(-c2ccc3c(c2)CC[C@H]3NC(=O)c2cnn(C)c2)no1`: above 39 µM.
In [1], `CCc1nc(-c2ccc3c(c2)CC[C@H]3NC(=O)c2cn[nH]c2)no1` came in with an IC50 of 1.1 µM. The results for the CLint scaled in [2] and in [3] were 66 mL/min/kg and below 11 mL/min/kg, respectively. For the same molecule, in data set [4], the unbound share (fraction unbound) at 6 h, 5 µM amounted to 0.2. The unbound share (fraction unbound) in data set [6] is 0.2. For the same molecule, the clearance in data set [7] and in data set [10] was 63 mL/min/kg each time. Further, the half-life in [8] is 1.4 h. In data set [9], this molecule showed a bioavailability of 10%.
As for `CCc1nc(-c2ccc3c(c2)CCN3C(=O)Cc2ccccc2)no1`, the IC50 in data set [1] stood at 19.1 µM. Besides, the IC15 in [5] is 3.5 µM.
In the same order, the values of `CCc1nc(-c2ccc3c(c2)CCN3C(=O)OCc2ccccc2)no1` are above 39 µM and 1.3 µM.
For `CCc1nc(-c2ccc3c(c2)CCN3C(=O)COc2ccccc2)no1` the same measures were 2.7 µM and 0.9 µM.
